Results published in ChEMBL document CHEMBL1806425, “Design and synthesis of 4-amino-2-phenylquinazolines as novel topoisomerase I inhibitors with molecular modeling” (Bioorg Med Chem, 2011).
Converted amounts (≈) assume the structure as drawn. The source made the active and inactive calls. No cut-off for these calls is given here.

Tests used:
[1] = system: SK-MEL-2; assay: Cytotoxicity against human SK-MEL-2 cells by sulforhodamine B assay; type: functional, cell-based
[2] = system: HCT-15; assay: Cytotoxicity against human HCT15 cells by sulforhodamine B assay; type: functional, cell-based
[3] = system: SK-OV-3; assay: Cytotoxicity against human SKOV3 cells by sulforhodamine B assay; type: functional, cell-based
[4] = system: A549; assay: Cytotoxicity against human A549 cells by sulforhodamine B assay; type: functional, cell-based
[5] = species: Bos taurus; assay: Inhibition of calf thymus DNA topoisomerase I assessed as relaxation of supercoiled DNA pBR322 at 100 ug/ml after 30 mins by agarose gel electrophoresis relative to camptothecin
In short: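 Relaxation of 200 ng pBR322 supercoiled plasmid by 2 units calf thymus topo I, incubated with or without compound (20 mM DMSO stocks) for 30 min at 37 °C. Buffer: 35 mM Tris–HCl pH 8.0, 72 mM KCl, 5 mM MgCl2, 5 mM DTT, 2 mM spermidine, 0.01% BSA. The reaction was stopped with SDS/glycerol dye, then run on 1% agarose in TAE at 15 V for 6 h and stained.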

[6] = species: Bos taurus; assay: Inhibition of calf thymus DNA topoisomerase I assessed as relaxation of supercoiled DNA pBR322 at 10 to 100 ug/ml after 30 mins by agarose gel electrophoresis
In short: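 Relaxation of supercoiled pBR322 plasmid DNA (200 ng) by 2 units calf thymus topo I, incubated with or without compound at 37 °C for 30 min. Buffer: 35 mM Tris–HCl pH 8.0, 72 mM KCl, 5 mM MgCl2, 5 mM DTT, 2 mM spermidine, 0.01% BSA. Stopped with SDS/dye/glycerol solution. Run on 1% agarose gel in TAE at 15 V for 6 h, then stained. Compound stocks were 20 mM in DMSO.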

Compound	IC50 [1]	IC50 [2]	IC50 [3]	IC50 [4]	inhibition [5]	inhibition [6]
CCOC(=O)CCNc1nc(-c2ccccc2)nc2ccccc12.Cl	> 100 µg/mL	> 100 µg/mL	> 100 µg/mL	> 100 µg/mL	inactive	–
CN1CCCN(c2nc(-c3ccccc3)nc3ccccc23)CC1	36.5 µg/mL (≈ 115 µM)	20.1 µg/mL (≈ 63.1 µM)	26.1 µg/mL (≈ 82 µM)	24.1 µg/mL (≈ 75.7 µM)	Active	–
CNc1nc(-c2ccccc2)nc2ccccc12	24.4 µg/mL (≈ 104 µM)	21.2 µg/mL (≈ 90 µM)	33.6 µg/mL (≈ 143 µM)	29.3 µg/mL (≈ 125 µM)	inactive	–
COc1cccc2c1C(=O)c1c(O)c3c(c(O)c1C2=O)C[C@@](O)(C(=O)CO)C[C@@H]3O[C@H]1C[C@H](N)[C@H](O)[C@H](C)O1 [DOXORUBICIN]	0.09 µg/mL (≈ 0.166 µM)	0.05 µg/mL (≈ 0.092 µM)	0.08 µg/mL (≈ 0.147 µM)	–	–	–
c1ccc(-c2nc(N3CCOCC3)c3ccccc3n2)cc1	65.2 µg/mL (≈ 224 µM)	51.8 µg/mL (≈ 178 µM)	57 µg/mL (≈ 196 µM)	52.8 µg/mL (≈ 181 µM)	Active	–
Cl.c1ccc(CNc2nc(-c3ccccc3)nc3ccccc23)cc1	15.8 µg/mL	6.13 µg/mL	9.5 µg/mL	9.79 µg/mL	–	–
c1ccc(-c2nc(NC3CCCCC3)c3ccccc3n2)cc1	9.63 µg/mL (≈ 31.7 µM)	2.76 µg/mL (≈ 9.1 µM)	9.82 µg/mL (≈ 32.4 µM)	7.23 µg/mL (≈ 23.8 µM)	Active	–
COCCNc1nc(-c2ccccc2)nc2ccccc12	27.6 µg/mL (≈ 98.9 µM)	26.8 µg/mL (≈ 96.1 µM)	22.9 µg/mL (≈ 82 µM)	27.4 µg/mL (≈ 98.3 µM)	Active	–
CC(C)Nc1nc(-c2ccccc2)nc2ccccc12	16.5 µg/mL (≈ 62.5 µM)	4.11 µg/mL (≈ 15.6 µM)	16.9 µg/mL (≈ 64.2 µM)	7.53 µg/mL (≈ 28.6 µM)	Active	–
CC[C@@]1(O)C(=O)OCc2c1cc1n(c2=O)Cc2cc3ccccc3nc2-1 [CAMPTOTHECIN]	6.88 µg/mL (≈ 19.7 µM)	0.096 µg/mL (≈ 0.276 µM)	1.54 µg/mL (≈ 4.42 µM)	0.072 µg/mL (≈ 0.207 µM)	–	Active
CN(C)CCN(C)c1nc(-c2ccccc2)nc2ccccc12	28.9 µg/mL (≈ 94.4 µM)	26.5 µg/mL (≈ 86.4 µM)	25.5 µg/mL (≈ 83.3 µM)	28.1 µg/mL (≈ 91.8 µM)	Active	–
COC(=O)CNc1nc(-c2ccccc2)nc2ccccc12	37.6 µg/mL (≈ 128 µM)	37.5 µg/mL (≈ 128 µM)	35.5 µg/mL (≈ 121 µM)	36.3 µg/mL (≈ 124 µM)	Active	–
CN1CCN(c2nc(-c3ccccc3)nc3ccccc23)CC1	37 µg/mL (≈ 122 µM)	22.4 µg/mL (≈ 73.5 µM)	26.8 µg/mL (≈ 88.2 µM)	26.9 µg/mL (≈ 88.3 µM)	Active	–
c1ccc(CNc2nc(-c3ccccc3)nc3ccccc23)cc1	31.2 µg/mL (≈ 100 µM)	13.9 µg/mL (≈ 44.7 µM)	31.7 µg/mL (≈ 102 µM)	15.1 µg/mL (≈ 48.6 µM)	–	–
